In BindingDB's records for doi:10.1021/jm060468y (Johannes Gutenberg University, 2006):

Target: T1, E-selectin (Homo sapiens, UniProt P16581)
T1 sequence (P16581 whole entry): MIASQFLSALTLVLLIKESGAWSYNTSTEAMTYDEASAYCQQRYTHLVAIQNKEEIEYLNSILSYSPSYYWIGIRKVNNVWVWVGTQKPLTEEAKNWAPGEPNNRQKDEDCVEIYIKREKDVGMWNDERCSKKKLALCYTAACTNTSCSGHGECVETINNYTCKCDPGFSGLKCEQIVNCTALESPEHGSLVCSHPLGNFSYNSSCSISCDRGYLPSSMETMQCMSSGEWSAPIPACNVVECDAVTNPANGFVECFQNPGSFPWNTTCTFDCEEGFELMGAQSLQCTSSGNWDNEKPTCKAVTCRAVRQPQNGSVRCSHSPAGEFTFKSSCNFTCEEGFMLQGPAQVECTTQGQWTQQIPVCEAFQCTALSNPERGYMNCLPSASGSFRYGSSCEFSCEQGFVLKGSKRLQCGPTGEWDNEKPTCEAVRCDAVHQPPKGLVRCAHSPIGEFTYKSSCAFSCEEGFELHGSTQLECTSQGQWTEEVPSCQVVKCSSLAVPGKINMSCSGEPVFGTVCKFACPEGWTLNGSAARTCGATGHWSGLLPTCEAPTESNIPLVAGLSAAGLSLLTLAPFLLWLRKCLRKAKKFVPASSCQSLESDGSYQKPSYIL
Experiment: Inhibition of MM6 cell adhesion to recombinant E-selectin by flow chamber assay
In short: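 Wells coated overnight at 4 °C with recombinant soluble E-selectin (5 µg/mL in PBS with Ca2+/Mg2+). Background wells had no selectin. Compound in RPMI with 1% FCS and DMSO applied for 60 min, then washed. MM6 cells (1 × 10^6/mL, RPMI + 1% FCS) perfused at 1 dyn/cm2 shear for 4 min. Cells adhering ≥30 s were counted in four random fields in the first minute by phase-contrast video microscopy. Experiments run two or three times; IC50 by curve fitting.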

Work on `CCCCCCCCCCOc1cc(OCCCCCCCCCC)cc(OCCCCCCON=C(c2ccc(C(=O)O)cc2)c2ccc(C(=O)O)cc2)c1` yielded an IC50 of 20 µM.
`CCCCCCCCCCOc1cc(OCCCCCCCCCC)cc(OCCCCCCN(c2ccc(C(=O)O)cc2)c2ccc(C(=O)O)cc2)c1` was tested, and the IC50 was 28 µM.
